Where two headings read alike, the source gives them in different places.
What was measured:
Format in all cases: cell-based
[1] = tested on: Hela cells; assay: Hoechst 33,258 staining assay; details: increasing concentration 0.5-4 μM, 24 h
Outline: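 HeLa cells seeded at 1 × 10^4/well in twelve-well plates and grown 24 h in regular medium. Treated 24 h with test compound (0, 0.5, 1, 2, 4 μM) or 5-Fu (5.0 μM). Washed twice with PBS, stained with Hoechst 33,258 for 30 min in the incubator, washed, then imaged by fluorescence microscopy for apoptotic nuclear and cell morphology.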

[2] = tested on: A549; assay: MTT cell viability assay, A549; details: for IC50: read-out: IC50(μM) A549
[3] = tested on: Hela cells; assay: Annexin V-FITC/PI apoptosis assay; details: 24 h (control 14.06 %)
[4] = tested on: MCF-7 cells; assay: Colony formation assay, MCF-7; details: 0.5 mM (so in the source), vs 5-Fu 5 μM
Outline: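 MCF-7 cells grown in DMEM with 10 % FBS and 1 % penicillin–streptomycin at 37 °C, 5 % CO2. Seeded at 1500 cells/well in six-well plates, grown 48 h, then exposed to test compound or 5-Fu for 7 days. Washed with PBS, fixed with paraformaldehyde for 30 min, stained with crystal violet for 30 min, photographed. Clone formation rate quantified; mean ± SD of three separate experiments.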

[5] = tested on: Hela; assay: MTT cell viability assay, Hela; details: for IC50: 48 h
[6] = tested on: Hela cells; assay: Colony formation assay, Hela; details: 0.5 mM (so in the source), vs 5-Fu 5 μM
Outline: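 HeLa cells were seeded at 1500 per well in six-well plates and grown 48 h in regular medium. Cells were exposed to test compound or 5-Fu (positive control) at indicated concentrations for 7 days. They were then PBS-washed, fixed with paraformaldehyde 30 min, stained with crystal violet 30 min, and photographed. Clone formation rate was quantified; mean ± SD of three separate experiments.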

[7] = tested on: human liver cell line L-O2; assay: Cytotoxic activity on human liver cells
Outline: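 L-02 cells were grown in DMEM with 10 % FBS and 1 % penicillin–streptomycin at 37 °C, 5 % CO2, then seeded at 2 × 10^4 cells per well in 96-well plates. Test compounds were made as 20 mM DMSO stocks and applied at various concentrations for 48 h. MTT (5 mg/mL stock in PBS) was added for 4 h at 37 °C in the dark. Formazan was dissolved in DMSO and read at 490 nm; triplicate experiments.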

[8] = tested on: MCF-7; assay: MTT cell viability assay, MCF-7
[9] = tested on: HepG2; assay: MTT cell viability assay, HepG2; details: for IC50: read-out: IC50(μM) HepG2
[10] = Homo sapiens, HeLa, read-out: IC50(μM) Hela, MTT, 48 h, Hela
[11] = read-out: IC50(μM) Hela, MTT, Hela
[12] = Homo sapiens, MCF7, 48 h, read-out: IC50(μM) MCF-7, MTT, 48 h, MCF-7
[13] = read-out: IC50(μM) MCF-7, MTT, 48 h, MCF-7

Row | Compound | IC50 ([2]; Homo sapiens, A549, 48 h) [µM] | IC50 [5, 10] [µM] | IC50 [8, 12] [µM] | IC50 ([9]; Homo sapiens, HepG2, 48 h) [µM] | other results
1 | COc1cc(OC)c(C(=O)/C=C/c2ccc(Br)cn2)c(OC)c1 [B3, (E)-3-(5-bromopyridin-2-yl)-1-(2,4,6-trimethoxyphenyl)prop-2-en-1-one] | 5.19 ± 0.23 | 3.2 | 3.85 | 5.81 ± 0.37 | morphological changes of Hela cells [1]: cells shrinkage, nuclear division and formation of apoptotic bodies; inhibitory effect on cell viability over time, A549 ([2]; MTT at 24 h, 48 h and 72 h): excellent inhibitory effect; apoptosis index ([3]; 0.5 μM): 16.78%; apoptosis index ([3]; 1 μM): 26.41%; apoptosis index ([3]; 2 μM): 30.95%; apoptosis index ([3]; 4 μM): 39.8%; colony formation, MCF-7 [4]: slightly better than the positive control; fold potency than 5-fluorocrail, Hela ([5]; Hela cells, vs 5-Fu): over 10 fold; inhibitory effect on cell viability over time, Hela ([5]; MTT at 24 h, 48 h and 72 h): excellent inhibitory effect; IC50 [5, 11]: 3.2 ± 0.21 µM; colony formation, Hela [6]: slightly better than the positive control; toxicity on normal cells [7]: low toxicity to normal cells; fold potency than 5-fluorocrail, MCF-7 ([8]; MCF-7 cells, vs 5-Fu): over 10 fold; inhibitory effect on cell viability over time, MCF-7 ([8]; MTT at 24 h, 48 h and 72 h): excellent inhibitory effect; IC50 [8, 13]: 3.85 ± 0.28 µM; inhibitory effect on cell viability over time, HepG2 ([9]; MTT at 24 h, 48 h and 72 h): excellent inhibitory effect
2 | COc1cc(OC)c(C(=O)/C=C/c2ccc(-c3ccccc3)cc2)c(OC)c1 [B12, (E)-3-([1,1′-biphenyl]-4-yl)-1-(2,4,6-trimethoxyphenyl)prop-2-en-1-one] | 44.5 ± 1.05 | 46.3 ± 1.07 | 51.6 ± 1.23 | 38.1 ± 1.45 | –
3 | COc1cc(OC)c(C(=O)/C=C/c2ccc(-c3ccc(F)cc3)cc2)c(OC)c1 [B13, (E)-3-(4′-fluoro-[1,1′-biphenyl]-4-yl)-1-(2,4,6-trimethoxyphenyl)prop-2-en-1-one] | 40.6 ± 1.51 | 30.5 ± 0.89 | 35.3 ± 1.14 | 25.6 ± 0.77 | –
4 | COc1cc(OC)c(C(=O)/C=C/c2cc3ccccc3[nH]c2=O)c(OC)c1 [B14, (E)-3-(3-oxo-3-(2,4,6-trimethoxyphenyl)prop-1-en-1-yl)quinolin-2(1H)-one] | 10.7 ± 0.74 | 35 ± 0.83 | 7.92 ± 0.59 | 17.6 ± 0.74 | –
5 | COc1cc(OC)c(C(=O)/C=C/c2cc3cc(C)ccc3[nH]c2=O)c(OC)c1 [B15, (E)-6-methyl-3-(3-oxo-3-(2,4,6-trimethoxyphenyl)prop-1-en-1-yl)quinolin-2(1H)-one] | 20.4 ± 0.67 | 4.91 ± 0.3 | 16 ± 0.56 | 18 ± 0.62 | –
6 | COc1cc(OC)c(C(=O)/C=C/c2cc3cc(F)ccc3[nH]c2=O)c(OC)c1 [B16, (E)-6-fluoro-3-(3-oxo-3-(2,4,6-trimethoxyphenyl)prop-1-en-1-yl)quinolin-2(1H)-one] | 18.4 ± 0.65 | 18.1 ± 1.04 | 12.6 ± 0.73 | 15.1 ± 0.62 | –
7 | COc1cc(OC)c(C(=O)/C=C/c2ccc(OCC3CC3)cc2)c(OC)c1 [C1, (E)-3-(4-(cyclopropylmethoxy)phenyl)-1-(2,4,6-trimethoxyphenyl)prop-2-en-1-one] | > 100 | 45.5 ± 1.59 | > 100 | 39.3 ± 1.55 | –
8 | COc1cc(OC)c(C(=O)/C=C/c2ccc(OCC3CCCC3)cc2)c(OC)c1 [C2, (E)-3-(4-(cyclopentylmethoxy)phenyl)-1-(2,4,6-trimethoxyphenyl)prop-2-en-1-one] | 73.6 ± 1.17 | 22.6 ± 1.11 | > 100 | > 100 | –
9 | COc1cc(OC)c(C(=O)/C=C/c2ccc(OCC3CCCCC3)cc2)c(OC)c1 [C3, (E)-3-(4-(cyclohexylmethoxy)phenyl)-1-(2,4,6-trimethoxyphenyl)prop-2-en-1-one] | > 100 | > 100 | > 100 | > 100 | –
10 | COc1cc(OC)c(C(=O)/C=C/c2ccc(OCc3ccccc3)cc2)c(OC)c1 [C4, (E)-3-(4-(benzyloxy)phenyl)-1-(2,4,6-trimethoxyphenyl)prop-2-en-1-one] | > 100 | > 100 | > 100 | > 100 | –
11 | COc1cc(OC)c(C(=O)/C=C/c2ccc(OCc3ccc(Br)cc3)cc2)c(OC)c1 [C5, (E)-3-(4-((4-bromobenzyl)oxy)phenyl)-1-(2,4,6-trimethoxyphenyl)prop-2-en-1-one] | > 100 | > 100 | > 100 | > 100 | –
12 | COc1cc(OC)c(C(=O)/C=C/c2ccc(OCc3ccccn3)cc2)c(OC)c1 [C6, (E)-3-(4-(pyridin-2-ylmethoxy)phenyl)-1-(2,4,6-trimethoxyphenyl)prop-2-en-1-one] | 74.2 ± 1.84 | > 100 | > 100 | > 100 | –
13 | COc1cc(OC)c(C(=O)/C=C/c2ccc(OCc3ccsc3)cc2)c(OC)c1 [C7, (E)-3-(4-(thiophen-3-ylmethoxy)phenyl)-1-(2,4,6-trimethoxyphenyl)prop-2-en-1-one] | > 100 | 35 ± 1.17 | 87.8 ± 2.7 | 51.1 ± 2.1 | –
14 | COc1cc(OC)c(C(=O)/C=C/c2ccc(OCc3ccc4ccccc4c3)cc2)c(OC)c1 [C8, (E)-3-(4-(naphthalen-2-ylmethoxy)phenyl)-1-(2,4,6-trimethoxyphenyl)prop-2-en-1-one] | > 100 | > 100 | > 100 | > 100 | –
15 | COc1cc(OC)c(C(=O)/C=C/c2ccc(OCc3cnc4ccccc4c3)cc2)c(OC)c1 [C9, (E)-3-(4-(quinolin-3-ylmethoxy)phenyl)-1-(2,4,6-trimethoxyphenyl)prop-2-en-1-one] | > 100 | > 100 | > 100 | > 100 | –
16 | COc1cc(OC)c(C(=O)/C=C/c2ccc(OCc3cc4ccccc4[nH]c3=O)cc2)c(OC)c1 [C10, (E)-3-((4-(3-oxo-3-(2,4,6-trimethoxyphenyl)prop-1-en-1-yl)phenoxy)methyl)quinolin-2(1H)-one] | > 100 | > 100 | > 100 | > 100 | –
17 | (E)-3-(3,4-dimethoxyphenyl)-1-(2,4,6-trimethoxyphenyl)prop-2-en-1-one [A3] | – | – | – | – | IC50 ([2]; MTT, 48 h, A549): > 100 µM; IC50 [5, 11]: 71.5 ± 1.54 µM; IC50 [8, 13]: > 100 µM; IC50 ([9]; MTT, 48 h, HepG2): 35.4 ± 1.37 µM
18 | (E)-3-(3,5-dimethoxyphenyl)-1-(2,4,6-trimethoxyphenyl)prop-2-en-1-one [A4] | – | – | – | – | IC50 ([2]; MTT, 48 h, A549): 71.2 ± 1.56 µM; IC50 [5, 11]: 32.3 ± 1.31 µM; IC50 [8, 13]: 32.4 ± 1.29 µM; IC50 ([9]; MTT, 48 h, HepG2): 33.4 ± 1.37 µM
19 | (E)-3-(3-hydroxy-4-methoxyphenyl)-1-(2,4,6-trimethoxyphenyl)prop-2-en-1-one [A5] | – | – | – | – | IC50 ([2]; MTT, 48 h, A549): 70.9 ± 1.82 µM; IC50 [5, 11]: 38.8 ± 1.21 µM; IC50 [8, 13]: 24.7 ± 0.94 µM; IC50 ([9]; MTT, 48 h, HepG2): 40.7 ± 1.29 µM

Reference: article PMC9845116 (Saudi Pharmaceutical Journal : SPJ, 2022)
